Laboratory results from ChEMBL document CHEMBL1128385, “Three-dimensional quantitative structure-activity relationships of somatostatin analogues. 1. Comparative molecular field analysis of growth hormone release-inhibiting potencies” (J Med Chem, 1995).
Where a SMILES comes first, the peptide text is derived from it. Bridges are numbered along the chain shown (N, C = ends). [ ]: non-standard residue; d: D form. Phe(4-NO2) = N[C@@H](Cc1ccc([N+](=O)[O-])cc1)C(=O)O; Phe(4-Cl) = N[C@@H](Cc1ccc(Cl)cc1)C(=O)O; dPhe(4-Cl) = N[C@H](Cc1ccc(Cl)cc1)C(=O)O; 2Nal = N[C@@H](Cc1ccc2ccccc2c1)C(=O)O; d2Nal = N[C@H](Cc1ccc2ccccc2c1)C(=O)O; Abu = CC[C@H](N)C(=O)O

Species: Rattus norvegicus
Assay: In vitro GH release inhibiting potency on anterior pitutaries from adult male rats, relative to somatostatin
Type: functional
Outline: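 Rat anterior pituitary cells (adult males, 200-250 g), trypsin/DNase dispersed, plated 2 × 10^5 cells/well, cultured 96 h at 37 °C in serum-supplemented DMEM. After washing, cells were pulsed 3 h at 37 °C with 1 nM GRF(1-29)NH2 ± graded analogue doses in medium 199/1% BSA, quadruplicate wells. Medium GH was measured by double-antibody RIA. Potency relative to somatostatin (=1.0) came from four-point assay (mean of ≥3 experiments) or IC50 comparison.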

Compared with `CC(C)[C@@H]1NC(=O)[C@H](CCCCN)NC(=O)[C@@H](Cc2c[nH]c3ccccc23)NC(=O)[C@H](Cc2c[nH]c3ccccc23)NC(=O)[C@H](NC(=O)[C@H](N)Cc2ccccc2)CSSC[C@@H](C(=O)N[C@@H](Cc2ccc3ccccc3c2)C(N)=O)NC1=O`, `CC(C)[C@@H]1NC(=O)[C@H](CCCCN)NC(=O)[C@@H](Cc2c[nH]c3ccccc23)NC(=O)[C@H](Cc2ccc(O)cc2)NC(=O)[C@@H](NC(=O)[C@H](N)Cc2ccccc2)CSSC[C@@H](C(=O)N[C@@H](Cc2ccc3ccccc3c2)C(N)=O)NC1=O` (H-[dF]CY[dW]KVC[2Nal]-NH2; disulfide 2-7) is higher in GHI: 0.2 for the first, 0.43 for the second.

First: CC(C)[C@@H]1NC(=O)[C@H](CCCCN)NC(=O)[C@@H](Cc2c[nH]c3ccccc23)NC(=O)[C@H](Cc2ccc(O)cc2)NC(=O)[C@@H](NC(=O)[C@H](N)Cc2ccc3ccccc3c2)CSSC[C@@H](C(=O)N[C@H](C(=O)O)[C@@H](C)O)NC1=O
Second: CC(C)[C@@H]1NC(=O)[C@H](CCCCN)NC(=O)[C@@H](Cc2c[nH]c3ccccc23)NC(=O)[C@H](Cc2ccc(O)cc2)NC(=O)[C@@H](NC(=O)[C@H](N)Cc2ccc3ccccc3c2)CSSC[C@@H](C(=O)N[C@H](C(N)=O)[C@@H](C)O)NC1=O
The GHI of the first is higher: 1.07 for the first, 0.83 for the second.

Going from `CC(C)[C@@H]1NC(=O)[C@H](CCCCN)NC(=O)[C@@H](Cc2c[nH]c3ccccc23)NC(=O)[C@H](Cc2ccc(O)cc2)NC(=O)[C@H](NC(=O)[C@H](N)C(c2ccccc2)c2ccccc2)CSSC[C@@H](C(=O)N[C@@H](Cc2ccc3ccccc3c2)C(N)=O)NC1=O` to `CC(C)[C@@H]1NC(=O)[C@H](CCCCN)NC(=O)[C@@H](Cc2c[nH]c3ccccc23)NC(=O)[C@H](Cc2ccc(O)cc2)NC(=O)[C@@H](NC(=O)[C@H](N)Cc2ccc3ccccc3c2)CSSC[C@@H](C(=O)N[C@@H](Cc2ccc3ccccc3c2)C(N)=O)NC1=O` (H-[d2Nal]CY[dW]KVC[2Nal]-NH2; disulfide 2-7), the GHI rises from 0.91 to 11.

Going from `CC(C)[C@@H]1NC(=O)[C@H](CCCCN)NC(=O)[C@@H](Cc2c[nH]c3ccccc23)NC(=O)[C@H](Cc2ccc(O)cc2)NC(=O)[C@H](NC(=O)[C@H](N)Cc2ccc3ccccc3c2)CSSC[C@@H](C(=O)N[C@@H](Cc2ccc3ccccc3c2)C(=O)O)NC1=O` to `CC(C)[C@@H]1NC(=O)[C@H](CCCN)NC(=O)[C@@H](Cc2c[nH]c3ccccc23)NC(=O)[C@H](Cc2ccc(O)cc2)NC(=O)[C@H](NC(=O)[C@H](N)Cc2ccc3ccccc3c2)CSSC[C@@H](C(=O)N[C@@H](Cc2ccc3ccccc3c2)C(N)=O)NC1=O`, the GHI rises from 1.12 to 4.17.

Going from `CC(C)[C@@H]1NC(=O)[C@H](CCCCN)NC(=O)[C@@H](Cc2c[nH]c3ccccc23)NC(=O)[C@H](Cc2ccc(O)cc2)NC(=O)[C@H](NC(=O)[C@H](N)Cc2ccccc2)CSSC[C@@H](C(=O)N[C@@H](Cc2ccc3ccccc3c2)C(=O)O)NC1=O` to `C[C@@H](O)[C@@H]1NC(=O)[C@H](CCCCN)NC(=O)[C@@H](Cc2c[nH]c3ccccc23)NC(=O)[C@H](Cc2ccc(O)cc2)NC(=O)[C@@H](NC(=O)[C@H](N)Cc2ccccc2)CSSC[C@@H](C(=O)N[C@@H](Cc2ccc3ccccc3c2)C(N)=O)NC1=O`, the GHI falls from 0.06 to 0.05.

Compared with `CC(C)[C@H](NC(=O)[C@H](CCCCN)NC(=O)[C@@H](Cc1c[nH]c2ccccc12)NC(=O)[C@H](Cc1ccc(O)cc1)NC(=O)[C@H](C)NC(=O)[C@H](N)Cc1ccc(Cl)cc1)C(=O)N[C@@H](C)C(=O)N[C@H](Cc1ccccc1)C(N)=O`, `CC(C)[C@H](NC(=O)[C@H](CCCCN)NC(=O)[C@@H](Cc1c[nH]c2ccccc12)NC(=O)[C@H](Cc1ccc(O)cc1)NC(=O)[C@H](C)NC(=O)[C@H](N)Cc1ccc(Cl)cc1)C(=O)N[C@@H](C)C(=O)N[C@@H](Cc1ccc2ccccc2c1)C(N)=O` (H-[dPhe(4-Cl)]AY[dW]KVA[2Nal]-NH2) is lower in GHI: 417 for the first, 45 for the second.

First: CC(C)[C@H](NC(=O)[C@H](CCCCN)NC(=O)[C@@H](Cc1c[nH]c2ccccc12)NC(=O)[C@H](Cc1ccc(O)cc1)NC(=O)[C@H](Cc1ccc(Cl)cc1)NC(=O)[C@H](N)Cc1ccccc1)C(=O)N[C@@H](Cc1ccccc1)C(=O)N[C@H](C)C(N)=O
Second: CC(C)[C@H](NC(=O)[C@H](CCCCN)NC(=O)[C@@H](Cc1c[nH]c2ccccc12)NC(=O)[C@H](Cc1ccc(O)cc1)NC(=O)[C@H](Cc1ccc(Cl)cc1)NC(=O)[C@H](N)Cc1ccccc1)C(=O)N[C@@H](Cc1ccccc1)C(=O)N[C@H](C(N)=O)[C@@H](C)O (H-[dF][Phe(4-Cl)]Y[dW]KVFT-NH2)
The GHI of the first is higher: 4000 for the first, 17 for the second.

First: CN[C@H](C)C(=O)N[C@@H](Cc1ccc(O)cc1)C(=O)N[C@H](Cc1c[nH]c2ccccc12)C(=O)N[C@@H](CCCCN)C(=O)N[C@H](C(=O)N[C@@H](Cc1ccccc1)C(N)=O)C(C)C
Second: CC(C)[C@H](NC(=O)[C@H](CCCCN)NC(=O)[C@@H](Cc1c[nH]c2ccccc12)NC(=O)[C@H](Cc1ccc(O)cc1)NC(=O)[C@H](C)NC(=O)[C@H](N)Cc1ccccc1)C(=O)N[C@@H](C)C(=O)N[C@@H](Cc1ccc2ccccc2c1)C(N)=O (H-[dF]AY[dW]KVA[2Nal]-NH2)
The GHI of the first is higher: 20000 for the first, 15 for the second.

First: C[C@@H](O)[C@@H]1NC(=O)[C@H](CCCCN)NC(=O)[C@@H](Cc2c[nH]c3ccccc23)NC(=O)[C@H](Cc2ccccc2)NC(=O)[C@@H](NC(=O)[C@H](N)Cc2ccccc2)CSSC[C@@H](C(=O)N[C@@H](Cc2ccc3ccccc3c2)C(N)=O)NC1=O
Second: NCCCC[C@@H]1NC(=O)[C@@H](Cc2c[nH]c3ccccc23)NC(=O)[C@H](Cc2ccc(O)cc2)NC(=O)[C@@H](NC(=O)[C@H](N)Cc2ccccc2)CSSC[C@@H](C(=O)N[C@@H](Cc2ccc3ccccc3c2)C(N)=O)NC(=O)[C@H](CO)NC1=O
The GHI of the first is higher: 0.22 for the first, 0.03 for the second.

Going from `C[C@@H](O)[C@H](NC(=O)[C@@H]1CSSC[C@H](NC(=O)[C@H](N)Cc2ccc3ccccc3c2)C(=O)N[C@@H](Cc2ccc(O)cc2)C(=O)N[C@H](Cc2c[nH]c3ccccc23)C(=O)N[C@@H](CCCCN)C(=O)N[C@@H]([C@@H](C)O)C(=O)N1)C(N)=O` to `CC[C@@H]1NC(=O)[C@H](CCCCN)NC(=O)[C@@H](Cc2c[nH]c3ccccc23)NC(=O)[C@H](Cc2ccc(O)cc2)NC(=O)[C@@H](NC(=O)[C@H](N)Cc2ccccc2)CSSC[C@@H](C(=O)N[C@@H](Cc2ccc3ccccc3c2)C(N)=O)NC1=O` (H-[dF]CY[dW]K[Abu]C[2Nal]-NH2; disulfide 2-7), the GHI falls from 0.19 to 0.03.

First: C[C@@H](O)[C@H](NC(=O)[C@H](CCCCN)NC(=O)[C@@H](Cc1c[nH]c2ccccc12)NC(=O)[C@H](Cc1ccc(O)cc1)NC(=O)[C@H](Cc1ccc(Cl)cc1)NC(=O)[C@H](N)Cc1ccccc1)C(=O)N[C@@H](Cc1ccccc1)C(=O)N[C@@H](Cc1ccc2ccccc2c1)C(N)=O
Second: CC(C)[C@H](NC(=O)[C@H](CCCCN)NC(=O)[C@@H](Cc1c[nH]c2ccccc12)NC(=O)[C@H](Cc1ccc(O)cc1)NC(=O)[C@H](Cc1ccccc1)NC(=O)[C@H](N)Cc1ccccc1)C(=O)N[C@@H](Cc1ccccc1)C(=O)N[C@H](Cc1ccc2ccccc2c1)C(N)=O (H-[dF]FY[dW]KVF[d2Nal]-NH2)
The GHI of the first is lower: 100 for the first, 12500 for the second.

Going from `C[C@H](NC(=O)[C@H](N)Cc1ccccc1)C(=O)N[C@@H](Cc1ccc(O)cc1)C(=O)N[C@H](Cc1c[nH]c2ccccc12)C(=O)N[C@@H](CCCCN)C(=O)N[C@H](C(=O)N[C@@H](C)C(=O)N[C@@H](Cc1ccc2ccccc2c1)C(N)=O)[C@@H](C)O` to `CC(C)[C@H](NC(=O)[C@H](CCCCN)NC(=O)[C@@H](Cc1c[nH]c2ccccc12)NC(=O)[C@H](Cc1ccc(O)cc1)NC(=O)[C@H](C)NC(=O)[C@H](N)Cc1ccc2ccccc2c1)C(=O)N[C@@H](C)C(=O)N[C@H](C(N)=O)[C@@H](C)O` (H-[d2Nal]AY[dW]KVAT-NH2), the GHI rises from 16 to 435.

First: C[C@@H](O)[C@H](NC(=O)[C@H](Cc1ccccc1)NC(=O)[C@@H](NC(=O)[C@H](CCCCN)NC(=O)[C@@H](Cc1c[nH]c2ccccc12)NC(=O)[C@H](Cc1ccc(O)cc1)NC(=O)[C@H](Cc1ccc(Cl)cc1)NC(=O)[C@H](N)Cc1ccc2ccccc2c1)[C@@H](C)O)C(N)=O (H-[d2Nal][Phe(4-Cl)]Y[dW]KTFT-NH2)
Second: C[C@@H](O)[C@H](NC(=O)[C@H](Cc1ccccc1)NC(=O)[C@@H](NC(=O)[C@H](CCCCN)NC(=O)[C@@H](Cc1c[nH]c2ccccc12)NC(=O)[C@H](Cc1ccc(O)cc1)NC(=O)[C@H](Cc1ccc(Cl)cc1)NC(=O)[C@H](N)Cc1ccccc1)[C@@H](C)O)C(N)=O (H-[dF][Phe(4-Cl)]Y[dW]KTFT-NH2)
The GHI of the first is higher: 17 for the first, 3.4 for the second.

First: C[C@H](NC(=O)[C@H](N)Cc1ccccc1)C(=O)N[C@@H](Cc1ccccc1)C(=O)N[C@H](Cc1c[nH]c2ccccc12)C(=O)N[C@@H](CCCCN)C(=O)N[C@H](C(=O)N[C@@H](C)C(=O)N[C@H](C(N)=O)[C@@H](C)O)[C@@H](C)O (H-[dF]AF[dW]KTAT-NH2)
Second: C[C@@H](O)[C@H](NC(=O)[C@H](Cc1ccccc1)NC(=O)[C@@H](NC(=O)[C@H](CCCCN)NC(=O)[C@@H](Cc1c[nH]c2ccccc12)NC(=O)[C@H](Cc1ccccc1)NC(=O)[C@H](Cc1ccccc1)NC(=O)[C@H](N)Cc1ccccc1)[C@@H](C)O)C(N)=O (H-[dF]FF[dW]KTFT-NH2)
The GHI of the first is higher: 2500 for the first, 77 for the second.

First: CC(C)[C@H](NC(=O)[C@H](CCCCN)NC(=O)[C@@H](Cc1c[nH]c2ccccc12)NC(=O)[C@H](Cc1ccc(O)cc1)NC(=O)[C@H](Cc1ccccc1)NC(=O)[C@H](N)Cc1ccccc1)C(=O)N[C@@H](Cc1ccccc1)C(=O)N[C@H](C(N)=O)[C@@H](C)O (H-[dF]FY[dW]KVFT-NH2)
Second: CC(C)[C@H](NC(=O)[C@H](CCCCN)NC(=O)[C@@H](Cc1c[nH]c2ccccc12)NC(=O)[C@H](Cc1ccc(O)cc1)NC(=O)[C@H](Cc1ccc([N+](=O)[O-])cc1)NC(=O)[C@H](N)Cc1ccccc1)C(=O)N[C@@H](Cc1ccccc1)C(=O)N[C@H](C(N)=O)[C@@H](C)O (H-[dF][Phe(4-NO2)]Y[dW]KVFT-NH2)
The GHI of the first is lower: 111 for the first, 159 for the second.

Work on `CC(C)[C@H](NC(=O)[C@H](CCCCN)NC(=O)[C@@H](Cc1c[nH]c2ccccc12)NC(=O)[C@H](Cc1ccc(O)cc1)NC(=O)[C@H](Cc1ccccc1)NC(=O)[C@H](N)Cc1ccccc1)C(=O)N[C@@H](Cc1ccccc1)C(=O)N[C@H](Cc1ccccc1)C(N)=O` (H-[dF]FY[dW]KVF[dF]-NH2) yielded a GHI of 11100.
